In assay [1] the test system is Respiratory syncytial virus. In words: Antiviral activity against RSV A2 in MA104 cells by CPE assay. It counts as functional, organism-based. The note with it: human respiratory syncytial virus. The method in brief: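 RSV strain A2 grown in MA-104 cells; cells passaged in MEM with 9% fetal bovine serum and 0.1% NaHCO3. Cytopathic-effect inhibition read-out. Activity expressed as 50% effective concentration (EC50) in µg/mL.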

The test system of assay [2] is Respiratory syncytial virus. The assay can be described thus: Antiviral activity against RSV A2 in MA104 cells by plaque reduction assay. It counts as functional, organism-based. The note with it: human respiratory syncytial virus. The method in brief: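 MA-104 monolayers infected with 200 PFU/well RSV A2, adsorbed 2.5 h at 37 °C in serum-free MEM. Inoculum removed and agarose overlay added; each compound dilution plated in duplicate. Plaques counted after 4 days and expressed as percent of control. EC50 (µg/mL) derived by regression of mean percent of control at each concentration.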

≈ marks a conversion by molar mass, not a printed value.

As a reminder, the EC50 is the concentration at which the effect is half-maximal. Read a low EC50 as higher potency in that assay. What is called IC50 is the midpoint of a concentration-inhibition curve. A higher IC50 goes with lower potency. In assay [1], `C/C=C(/C)C(=O)O[C@@H]1[C@@H]2OC[C@]3(C)[C@H](O)C[C@H](OC(C)=O)[C@@](C)([C@@H]23)[C@H]2C[C@H](OC(C)=O)[C@]3(C)C(=CC[C@H]3C3COC(=O)C3)[C@]12C` (stereo partly drawn) [DYSOXYLIN A] had an EC50 of 2 µg/mL (≈ 3.18 µM) and an IC50 of 150 µg/mL (≈ 239 µM). In assay [2], this compound returned an EC50 of 150 µg/mL (≈ 239 µM) and an IC50 of 112 µg/mL (≈ 178 µM).
As to `CC(=O)O[C@H]1C[C@H]2[C@](C)(C3=CC[C@@H](C4COC(=O)C4)[C@@]31C)[C@H](OC(=O)c1ccccc1)[C@@H]1OC[C@]3(C)[C@H](O)C[C@H](OC(C)=O)[C@@]2(C)[C@@H]13` (stereo partly drawn) [DYSOXYLIN B], in assay [1], the concentration giving a half-maximal response (EC50) is 4 µg/mL (≈ 6.15 µM) and the IC50 worked out at 16 µg/mL (≈ 24.6 µM). In assay [2], this compound gave an EC50 of 30 µg/mL (≈ 46.1 µM) and an IC50 of 7 µg/mL (≈ 10.8 µM).
In assay [2], `CCC(C)C(=O)O[C@@H]1[C@@H]2OC[C@]3(C)[C@H](O)C[C@H](OC(C)=O)[C@@](C)([C@@H]23)[C@H]2C[C@H](OC(C)=O)[C@]3(C)C(=CC[C@H]3C3COC(=O)C3)[C@]12C` (stereo partly drawn) [DYSOXYLIN C] showed a 50% effective concentration (EC50) of 146 µg/mL (≈ 231 µM) and a half-inhibitory concentration (IC50) of 52 µg/mL (≈ 82.4 µM).
In assay [1], `CC(=O)O[C@H]1C[C@H]2[C@](C)(C3=CC[C@@H](C4COC(=O)C4)[C@@]31C)[C@H](OC(=O)/C=C(\C)C(C)C)[C@@H]1OC[C@]3(C)[C@H](O)C[C@H](OC(C)=O)[C@@]2(C)[C@@H]13` (stereo partly drawn) [DYSOXYLIN D] displayed an EC50 of 1 µg/mL (≈ 1.52 µM) and an IC50 of more than 200 µg/mL. Besides, in assay [2], the concentration for a half-maximal effect (EC50) was determined as 40 µg/mL (≈ 60.9 µM) and the IC50 was found to be 42 µg/mL (≈ 63.9 µM).
In assay [1], `NC(=O)c1ncn([C@@H]2O[C@H](CO)[C@@H](O)[C@H]2O)n1` [RIBAVIRIN] displayed an EC50 of 3.6 µg/mL (≈ 14.7 µM) and an IC50 of 180 µg/mL (≈ 737 µM). In assay [2], this compound yielded an EC50 of 20 µg/mL (≈ 81.9 µM) and an IC50 of 460 µg/mL (≈ 1880 µM).

The record behind these values is ChEMBL document CHEMBL1142060, “Dysoxylins A-D, tetranortriterpenoids with potent anti-RSV activity from Dysoxylum gaudichaudianum” (J Nat Prod, 2007).
